Key:
Type in all cases: functional
Mus musculus [1] = test: Compound was evaluated for anticancer activity against Sarcoma180 tumor bearing mice by measuring T/C X 100 (dose 5 mg/kg daily)
In short: (§1)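 CDF1 mice given ~10^6 Sarcoma 180 ascites cells ip (from 7-day donor ascites, saline-diluted); compound as fine suspension in a few drops 20% aqueous Tween 80 made up in isotonic saline, 0.5 mL ip once daily for 6 days from 24 h post-implant. Survival time of treated vs vehicle-injected controls expressed as T/C × 100; 5–15 mice per value.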

Mus musculus [2] = test: Compound was evaluated for anticancer activity against Sarcoma180 tumor bearing mice by measuring average weight (dose 10 mg/kg daily)
In short: (§2)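 Sarcoma 180 ascites-bearing CDF1 mice (~10^6 cells ip) dosed ip daily for 6 consecutive days starting 24 h after implantation, drug suspended with 20% aqueous Tween 80 in isotonic saline. Mice weighed during the experiment; percent body weight change from onset to end of therapy recorded as the toxicity index, average per group; 5–15 mice per value.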

Mus musculus [3] = test: Compound was evaluated for anticancer activity against Sarcoma180 tumor bearing mice by measuring average weight (dose 5 mg/kg daily); in short: as §2
Mus musculus [4] = test: Compound was evaluated for anticancer activity against Sarcoma180 tumor bearing mice by measuring average weight (dose 2.5 mg/kg daily); in short: as §2
Mus musculus [5] = test: Compound was evaluated for anticancer activity against Sarcoma180 tumor bearing mice by measuring T/C X 100 (dose 2.5 mg/kg daily); in short: as §1
Mus musculus [6] = test: Compound was evaluated for anticancer activity against Sarcoma180 tumor bearing mice by measuring T/C X 100 (dose 10 mg/kg daily); in short: as §1
Mus musculus [7] = test: Compound was evaluated for anticancer activity against Sarcoma180 tumor bearing mice by measuring T/C X 100 (dose 3.25 mg/kg daily); in short: as §1
Mus musculus [8] = test: Compound was evaluated for anticancer activity against Sarcoma180 tumor bearing mice by measuring average weight (dose 15 mg/kg daily); in short: as §2
Mus musculus [9] = test: Compound was evaluated for anticancer activity against Sarcoma180 tumor bearing mice by measuring average weight (dose 3.25 mg/kg daily); in short: as §2
Mus musculus [10] = test: Compound was evaluated for anticancer activity against Sarcoma180 tumor bearing mice by measuring T/C X 100 (dose 15 mg/kg daily); in short: as §1
Mus musculus [11] = test: Compound was evaluated for anticancer activity against Sarcoma180 tumor bearing mice by measuring average weight (dose 7.5 mg/kg daily); in short: as §2
Mus musculus [12] = test: Compound was evaluated for anticancer activity against Sarcoma180 tumor bearing mice by measuring T/C X 100 (dose 7.5 mg/kg daily); in short: as §1

SMILES	T/C (Mus musculus [1])	Average weight (Mus musculus [2]) [%]	Average weight (Mus musculus [3]) [%]	Average weight (Mus musculus [4]) [%]	T/C (Mus musculus [5])	T/C (Mus musculus [6])	T/C (Mus musculus [7])	Average weight (Mus musculus [8]) [%]	Average weight (Mus musculus [9]) [%]	T/C (Mus musculus [10])	Average weight (Mus musculus [11]) [%]	T/C (Mus musculus [12])
CS(=O)(=O)OCC1=C(COS(C)(=O)=O)C(=O)c2ccccc2C1=O	204	-2	5.9	18.4	114	232						
Cc1ccc(S(=O)(=O)OCC2=C(COS(=O)(=O)c3ccc(C)cc3)C(=O)c3ccccc3C2=O)cc1	138	13.8	21	22.3	130	126						
O=C(NCCCl)OCC1=C(COC(=O)NCCCl)C(=O)c2ccccc2C1=O	209	-7.8	-4.3	0	230	189						
CC1=C(C)C(=O)c2ccccc2C1=O							104	0.5	1.4	103	1.3	78
CNC(=O)OCC1=C(COC(=O)NC)C(=O)c2ccccc2C1=O	177	-10	-7.6	3.8	266	200						
O=C1C(CBr)=C(CBr)C(=O)c2ccccc21							165	-14.1	-8.8	140	-14.3	130
O=C1C(CO)=C(CO)C(=O)c2ccccc21							55	-9.9	10.8	37	-14.3	51
O=C1C(CCl)=C(CCl)C(=O)c2ccccc21							100	-15.6	-15.1	122	-10.3	158
